# The sample as a whole holds a higher share of hits than the screen did.
# XBP1 UPR activ – adaptive UPR (XBP1) activation | CHO-XBP1 luciferase reporter, IRE1-XBP1 UPR activation, luminescence; percent of tunicamycin response, DMSO as zero | activation, % at 20 µM | 330,000 tested, 0.33% active;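 active = versus positive control, 20 µM dose yields 30% or more activation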;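 note: 100% = tunicamycin at 10 µg/mL and 0% = DMSO only wells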
#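 incubation = overnight seeding at 37 °C, 6 h compound treatment at 37 °C | assay system = CHO-XBP1 cells stably carrying IRE1-XBP1-driven luciferase reporter | input = 1000 cells per well | detection = luciferase luminescence | dosing = single point, 20 µM final compound, 1% DMSO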
# CHOP UPR activ – apoptotic UPR (CHOP) activation; CHO-CHOP luciferase reporter, luminescence; percent of tunicamycin response over DMSO baseline; activation, % at 10 µM; 330,000 tested, 0.34% active; AID 449763;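 active = at 10 µM dose, activation of 40% or more, normalized to positive control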;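 note: 100% = tunicamycin at 10 µg/mL and 0% = DMSO alone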
#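 System: CHO-CHOP luciferase reporter cell line; amount: 500 cells/well; buffer or medium: F12 medium containing 10% fetal bovine serum; incubation: 6 h compound exposure at 37 °C after overnight seeding; measured by: luciferase luminescence after 10 min with Steady-Glo reagent; evaluation: % reporter activation, DMSO baseline versus tunicamycin full activation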
# CHOP inhibitor – inhibitors of CHOP induction in ER stress response; 220,000 tested, 3.8% active; AID 2732; CHO-K1 CHOP-promoter luciferase, tunicamycin-induced, 15-18 h; inhibition, % at 10 µM;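 active = compounds that reduced the stress-induced luciferase reporter signal by more than about 70% of percent inhibition, limit read from the data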;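 note: 0% = tunicamycin plus vehicle and 100% = wells without tunicamycin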
# A1 inh – inhibitors of the anti-apoptotic protein A1, read as caspase activation. caspase activation, % (no concentration beside the values). AID 2462. 330,000 tested, 0.066% active. MEF A1-2A-BIM cells, Caspase-Glo 3/7 luminescence, 3 h; percent of clofoctol response, vehicle zero;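 active = over half of replicate activation scores above 10%, or exactly half above 10 with the replicate mean above 10; inconclusive = replicate mean below 10 yet half the replicates above 10; inactive = over half of replicates below 10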
# Active calls of the source: *; ? = inconclusive; nt = no result shown.
SMILES,XBP1 UPR activ,CHOP UPR activ,CHOP inhibitor,A1 inh
Cc1ccc(NC(=O)C2CCCN(S(=O)(=O)c3cccc4cccnc34)C2)cc1 (stereo not drawn),-1.9,-0.7,nt,1.2
O=C(CN1C(=O)C2C3C=CC(C3)C2C1=O)N1CC(=O)N(CCc2ccccc2)C(=O)C1 (stereo not drawn),0.0,-4.6,73.9*,0.0
CC(CN1CCOCC1)OC(=O)c1ccc(Br)cc1 (stereo not drawn),11.0,7.4,91.8*,-0.5
Cn1c(C(=O)N2CCCC(C(=O)NCCCSC3CCCCC3)C2)cc2sccc21 (stereo not drawn),-2.7,0.9,73.5*,0.1
COc1ccc(NC(=O)CC2C(=O)N(c3ccc(Cl)cc3)C(=S)N2CCc2ccncc2)cc1 (stereo not drawn),-2.4,1.6,92.6*,1.3
CCOC(=O)c1nn(-c2ccc(C)c(C)c2)c(=O)c2c(N)scc12,1.7,-0.7,92.4*,0.2
O=c1cc(N2CCN(c3cccc(Cl)c3)CC2)[nH]c(=O)n1C1CCCCC1,5.6,-2.6,74.0*,0.0
COc1ccccc1NS(=O)(=O)c1ccc(O)c(C(=O)OCC(=O)N2c3ccccc3CC2C)c1 (stereo not drawn),-4.9,3.0,37.5,-0.3
O=C(Nc1ccc2oc(=O)ccc2c1)c1ccc(-c2ccc(Cl)cc2)o1,5.1,2.8,-16.7,0.7
COc1ccc(/C=N/Nc2nc(N3CCCCC3)nc(N3CCCCC3)n2)cc1[N+](=O)[O-],-3.0,-0.3,22.3,0.1
NS(=O)(=O)c1ccc(Cl)cc1[N+](=O)[O-],-2.7,-0.7,11.1,-0.3
COC(=O)c1c(-c2cccs2)csc1NC(=O)CN1CCOCC1,0.2,-1.8,73.9*,0.2
COc1ccc(/C=N/NC(=O)c2ccoc2C)cc1COc1c(C)cccc1C,8.7,18.2,87.7*,-1.4
O=C(Cn1ncc2c3ccccc3n(Cc3ccccc3)c2c1=O)NCCN1CCOCC1,-4.0,0.6,nt,-2.1
CCC(=O)c1ccc(Oc2nc3c(c(=O)n(C)c(=O)n3C)n2CC)cc1,-1.6,0.5,nt,-0.2
Cc1[nH]c2ccccc2c1SCc1ccccc1,3.6,1.7,82.9*,1.5
CCn1c(SCC(=O)Nc2nc(-c3ccc(C)cc3)cs2)nnc1-c1ccccc1O,-2.3,2.9,85.8*,0.2
COc1ccc(CNC(=O)CN2CCC(NC(=O)c3ccc(OC)cc3)CC2)cc1,-2.5,0.3,nt,nt
Cc1ccc(C)c(NC(=O)c2ccccc2NS(=O)(=O)c2cc([N+](=O)[O-])ccc2C)c1,8.3,7.6,73.7*,-0.1
Cc1cccc(-n2c(C)c(-c3ccccc3)[nH]c2=S)c1,-6.2,1.0,nt,0.1
CC(C)(C)c1cc[n+](C2=C([O-])c3ccccc3C(=O)/C2=N\S(=O)(=O)c2cccs2)cc1,-8.4,5.3,81.0*,-0.6
CCOCCCNC(=O)Cn1cnc2c(cnn2-c2ccc(C)c(C)c2)c1=O,-3.8,3.3,nt,-0.2
COc1ccc(CNC(=O)CCCn2nc([N+](=O)[O-])cc2C)cc1,-2.5,-1.2,3.5,0.1
Cc1ccc(-c2nc(CSCC(=O)N3CCN(C(=O)c4ccco4)CC3)c(C)o2)cc1,-3.7,-1.3,35.3,1.2
CCn1ccnc1CN(C)Cc1cn(-c2ccc(C)cc2)nc1-c1cccc(C)c1,-0.2,1.0,82.6*,-0.5
SMILES,XBP1 UPR activ,CHOP UPR activ,CHOP inhibitor,A1 inh
Oc1ccc(/C=C/c2nc(-c3ccccc3O)n(-c3ccccc3)n2)cc1,4.4,2.8,90.3*,0.1
CC(=O)Nc1cccc(C(=O)NNC(=O)c2ccccc2-n2cccc2)c1,0.8,1.4,nt,nt
CCOc1ccc(-c2nc(CSCC(=O)N3CCN(c4cccc(OC)c4)CC3)c(C)o2)cc1,1.0,4.0,74.2*,0.1
CCOc1ccc(/C=C2/C(=N)N3OC(C)=CC3=NC2=O)cc1OC,-2.8,-1.3,1.9,0.2
CC(C(=O)N1CCCC1)N1CCN(S(=O)(=O)c2ccccc2)CC1 (stereo not drawn),0.4,0.1,nt,-0.2
Cn1/c(=N/N=C/c2ccc([N+](=O)[O-])cc2)sc2ccccc21,nt,nt,-19.3,nt
CS(=O)(=O)c1ccc(C(=O)Nc2nc(-c3ccco3)c(-c3ccco3)s2)cc1,-1.0,-0.3,nt,nt
COc1ccc(N(C)S(=O)(=O)c2cccc(C(=O)N3CCN(S(=O)(=O)c4ccc(C)cc4)CC3)c2)cc1,0.0,-1.2,nt,-0.2
O/N=C/c1cccc[n+]1CCCCCC[n+]1ccccc1/C=N/O,-3.1,-2.3,nt,0.9

# Screening data as filed in PubChem BioAssay.
